Several values for one entry are separate records, joined by “and”; a condition that tells them apart may be missing. Equal values may be shown once.
Columns and labels:
[1] = target: T1, Telomerase reverse transcriptase (Homo sapiens, UniProt O14746); test: Apparent telomerase inhibition by mixed mechanism
[2] = target: T1, Telomerase reverse transcriptase; test: Apparent telomerase inhibition by G-quadruplex mechanism
[3] = target: T1, Telomerase reverse transcriptase; test: Effect of varying the number and disposition of charged groups around the compound nucleus on telomerase inhibition at 25 uM
Summary of the method: (§1)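 HeLa cell extract (60 µg total protein) as the telomerase source in a primer-extension assay with 1 µM 5′-biotinylated (TTAGGG)3 primer, 1.2 µM 32P-dGTP, and 1 mM each of dATP and dTTP. Buffer was Tris-OAc at pH 8.5 with KOAc, MgCl2, BME and spermidine. Porphyrin was fixed at 25 µM and reactions ran at 37 °C for 30 min. Products were run on 8% denaturing PAGE and quantified by autoradiogram densitometry, giving % inhibition relative to a porphyrin-free control.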

[4] = target: T1, Telomerase reverse transcriptase; test: Effect of combination of charged and hydrogen bonding groups on telomerase inhibition at 25 uM; summary of the method: as §1
[5] = target: T1, Telomerase reverse transcriptase; test: Effect of substituent bulk on telomerase inhibition at 25 uM; summary of the method: as §1
[6] = target: T1, Telomerase reverse transcriptase; test: Effect of uncharged hydrogen bonding group on telomerase inhibition at 25 uM; summary of the method: as §1
[7] = target: T1, Telomerase reverse transcriptase; test: Effect of meso group on telomerase inhibition at 25 uM; summary of the method: as §1
[8] = target: T1, Telomerase reverse transcriptase; test: Dependence of telomerase inhibition on the ability to stack with G-tetrads; conditions: concentration not given here; summary of the method: as §1
[9] = target: T1, Telomerase reverse transcriptase; test: Percentage inhibition of human telomerase at 25 uM concentration in HeLa cell; assay type: cell-based; summary of the method: as §1

T1 sequence (O14746 whole entry): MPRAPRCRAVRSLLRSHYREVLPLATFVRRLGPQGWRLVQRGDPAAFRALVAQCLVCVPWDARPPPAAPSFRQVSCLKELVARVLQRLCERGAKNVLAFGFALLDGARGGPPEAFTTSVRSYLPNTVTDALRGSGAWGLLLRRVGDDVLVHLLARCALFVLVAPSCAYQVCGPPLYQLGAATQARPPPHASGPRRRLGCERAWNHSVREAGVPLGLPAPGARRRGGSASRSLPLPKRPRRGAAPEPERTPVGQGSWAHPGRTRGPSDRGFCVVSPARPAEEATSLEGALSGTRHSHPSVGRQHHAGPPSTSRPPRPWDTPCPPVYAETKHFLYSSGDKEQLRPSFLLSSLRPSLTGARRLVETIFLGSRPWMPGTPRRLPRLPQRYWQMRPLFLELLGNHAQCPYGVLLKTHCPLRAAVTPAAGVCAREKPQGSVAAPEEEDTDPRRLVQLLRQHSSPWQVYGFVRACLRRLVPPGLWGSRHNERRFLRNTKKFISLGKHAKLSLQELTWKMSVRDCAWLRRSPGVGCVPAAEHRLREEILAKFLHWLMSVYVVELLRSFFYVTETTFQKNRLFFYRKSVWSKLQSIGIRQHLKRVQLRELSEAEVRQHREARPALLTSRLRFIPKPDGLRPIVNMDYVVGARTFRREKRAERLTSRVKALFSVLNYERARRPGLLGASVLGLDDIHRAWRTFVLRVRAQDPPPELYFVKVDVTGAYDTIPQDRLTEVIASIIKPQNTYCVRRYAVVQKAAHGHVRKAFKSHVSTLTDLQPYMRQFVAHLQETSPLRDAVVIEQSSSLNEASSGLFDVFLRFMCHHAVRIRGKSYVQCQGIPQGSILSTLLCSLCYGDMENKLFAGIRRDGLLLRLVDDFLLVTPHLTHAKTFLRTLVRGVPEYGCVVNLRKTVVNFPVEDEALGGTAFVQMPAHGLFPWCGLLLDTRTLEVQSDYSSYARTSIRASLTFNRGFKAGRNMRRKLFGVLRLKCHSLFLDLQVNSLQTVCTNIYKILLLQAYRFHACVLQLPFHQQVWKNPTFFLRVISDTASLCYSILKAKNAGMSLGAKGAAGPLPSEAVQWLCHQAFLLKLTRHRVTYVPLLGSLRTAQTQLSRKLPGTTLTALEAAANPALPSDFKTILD

Q: Which IC50 [1] does the source give for `OCC[n+]1ccc(-c2c3nc(c(-c4cc[n+](CCO)cc4)c4ccc([nH]4)c(-c4cc[n+](CCO)cc4)c4ccc([nH]4)c(-c4cc[n+](CCO)cc4)c4nc2C=C4)C=C3)cc1` here?
A: 30 µM

Q: `C[n+]1ccc(-c2c3nc(c(-c4cc[n+](C)cc4)c4ccc([nH]4)c(-c4cc[n+](C)cc4)c4nc(c(-c5cc[n+](C)cc5)c5ccc2[nH]5)C=C4)C=C3)cc1` [TMPYP4 CHLORIDE] was tested. Which IC50 [2] did it give?
A: 6.25 µM and 10 µM

Q: Which results are given for `C[n+]1ccc(-c2c3nc(c(-c4cc[n+](C)cc4)c4ccc([nH]4)c(-c4cc[n+](C)cc4)c4ccc([nH]4)c(-c4cc[n+](C)cc4)c4nc2C=C4)C=C3)cc1`?
A: inhibition [3]: 62%; inhibition [4]: 60%; inhibition [5]: 60%; inhibition [6]: 60%; inhibition [7]: 67%; inhibition [8]: 66%

Q: `C[n+]1cccc(-c2c3nc(c(-c4cc5ccccc5[n+](C)c4)c4ccc([nH]4)c(-c4ccc[n+](C)c4)c4nc(c(-c5cc6ccccc6[n+](C)c5)c5ccc2[nH]5)C=C4)C=C3)c1` was tested. Which IC50 [1] did it give?
A: 10 µM

Q: With `CC1=C(CCNCCN)c2cc3[nH]c(cc4[nH]c(cc5nc(cc1n2)C(C)=C5CCNCCN)c(C)c4CCNCCN)c(CCNCCN)c3C` as the molecule, how does the inhibition [9] read?
A: 0%

Q: For `C[n+]1cccc(-c2c3ccc([nH]3)c(-c3cc4ccccc4[n+](C)c3)c3nc(c(-c4cc5ccccc5[n+](C)c4)c4nc(c(-c5cc6ccccc6[n+](C)c5)c5ccc2[nH]5)C=C4)C=C3)c1`, which IC50 [1] is on record?
A: 5 µM

Q: What does the source list for `C[n+]1cccc(-c2c3nc(c(-c4ccc[n+](C)c4)c4ccc([nH]4)c(-c4ccc[n+](C)c4)c4ccc([nH]4)c(-c4ccc[n+](C)c4)c4nc2C=C4)C=C3)c1`?
A: inhibition [5]: 50%; IC50 [2]: 25 µM and 12 µM

Q: Which results are given for `C[n+]1cc(-c2c3nc(c(-c4cc5ccccc5[n+](C)c4)c4ccc([nH]4)c(-c4cc5ccccc5[n+](C)c4)c4ccc([nH]4)c(-c4cc5ccccc5[n+](C)c4)c4nc2C=C4)C=C3)cc2ccccc21`?
A: inhibition [3]: 37%; inhibition [4]: 30%; inhibition [5]: 28%; inhibition [6]: 28%; inhibition [7]: 32%; inhibition [8]: 14%

Q: `C[n+]1ccc(-c2c3nc(c(-c4ccc(C(=O)NCCBr)cc4)c4nc(c(-c5cc[n+](C)cc5)c5ccc([nH]5)c(-c5cccc(C(=O)NCCBr)c5)c5ccc2[nH]5)C=C4)C=C3)cc1` was tested. Which IC50 [1] did it give?
A: 15 µM
